Source: PubChem BioAssay (several laboratories)
Rows were chosen to be rich in hits. Some 4.2% of all compounds tested hit in one or more screens of this group.
KCNQ1 inh: inhibitors of human KCNQ1 potassium channel | CHO-K1 KCNQ1, FluxOR thallium flux fluorescence; stronger effect = higher value | AID 2642 | P51787 | B-score at 10 µM | 1.3% of 310,000 active;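 active = compounds whose thallium flux B-score, printed positive for inhibition, exceeds three library SD while starting fluorescence stays within three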;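 note: channel opened by potassium depolarization with thallium stimulus after 20 min compound exposure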
Cl transport mod: modulators of human KCC2 chloride dependent transport. Q9H2X9. KCC2 cells, thallium flux FluoZin-2 fluorescence. B-score of Tl+ flux slope (higher = more flux/activation; lower = inhibition) at 10 µM. 2.2% of 190,000 active;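 active = thallium flux slope and its plate-corrected score both differing from the plate sample mean at a set confidence after two filtering rounds, in either direction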;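 note: slope of fluorescence scaled to starting intensity during 10 to 20 s after thallium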
KCNQ1 act: human KCNQ1 channel potentiation or activation; P51787; CHO-K1 KCNQ1, thallium flux FluxOR fluorescence; stronger effect = higher value; B-score at 10 µM; 0.35% of 310,000 active;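 active = fluorescence ratio B-score, a plate-corrected score, at least three library SD, with initial intensity B-score within 5 SD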
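assay system = CHO-K1 cells stably expressing KCNQ1 | medium = assay buffer, equal DMSO in all wells | timing = 37 °C overnight plating, 90-min dark dye load, 20-min compound pretreatment | measured by = kinetic FluxOR thallium fluorescence, 10-s 1-Hz baseline, 110-s post-stimulus read | measure = fluorescence change relative to baseline, converted to B score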
hERG protect: compounds protecting human hERG from proarrhythmic drug block. AID 1511. CHO-hERG, FluxOR thallium flux, dofetilide IC70 present. 0.51% of 310,000 active. activation (rescue from dofetilide block), less the hit threshold, % at 10 µM. Q12809;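 active = activation above the mean of controls blocked by dofetilide plus 5 SD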;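 note: thallium influx through hERG after potassium depolarization seen as dye fluorescence rise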
AI-2 QS mod: modulators of Vibrio harveyi AI-2 quorum sensing system; 0.4% of 300,000 active; activity change, % at 7.5 µM; Vibrio harveyi JMH597 AI-2 luminescence/OD600 ratio, 9 h; stronger effect = lower value; strain lacks LuxN and CqsS sensors; 0 = neutral-control median; in the data active = activity change below about -75%, passing the limit was not always enough; inconclusive = no clear call, values can overlap the other calls;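 note: luminescence divided by OD600 gain over 9 h not by final OD600 alone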
SUMO Mot1 rescue: blocks SUMOylation pathway, rescuing yeast Mot1-301 growth | S. cerevisiae Mot1-301 growth rescue, ATP luminescence, 38.5C; percent above DMSO median, 100 means doubled | AID 2716 | growth rescue, % at 18.8 µM | 1% of 320,000 active;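 active = every valid replicate shows activation above 250% relative to neutral control wells; inactive = the rest, any valid replicate at or below 250%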;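 note: OY570 slx delta 5 strain wells were the positive control but not used for scaling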
KCC2 sec1: KCC2 (human) modulation, secondary assay; normalised thallium flux (F/F0 slope) at 10 µM; AID 1713; shares compounds with Cl transport mod; HEK293-KCC2, thallium flux, FluoZin2 fluorescence; stronger effect = higher value; 15% of 3,700 active;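 active = thallium flux slope above the same plate's solvent-only control mean plus 3 SD; inconclusive = the two replicate wells disagree; inactive = no significant difference from solvent-only control wells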
KCC2 bumet counter: thallium flux persisting under bumetanide in KCC2 cells, counter-screen secondary assay | HEK293-KCC2 + bumetanide/ouabain, thallium flux FluoZin2; stronger effect = higher value | shares compounds with Cl transport mod | 49% of 3,700 active | normalized thallium flux at 10 µM;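 active = thallium entry rate above the same plate's blocked-transporter control wells by more than 3 SD; inconclusive = the two repeat wells disagree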;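 note: raw slope of fluorescence over initial fluorescence between 10 and 20 s after thallium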
KCC2 secondary2: confirmation of human KCC2 transport modulators | shares compounds with Cl transport mod | HEK293-KCC2, thallium flux FluoZin2 fluorescence; actives lie on both sides; F/F0 rise rate, 10–20 s post-thallium | normalized thallium flux at 10 µM | 23% of 3,700 active | AID 1715;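 active = thallium flux slope more than 3 SD above or below the plate's solvent-only control mean, mostly below; inconclusive = the two repeat wells disagreed; inactive = no significant shift from solvent-only controls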;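 note: raw slope with 0.1% DMSO as baseline and bumetanide as block control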
HEK counter1: acts in parental HEK cells, KCC2 counter-screen. HEK293 parental cells, thallium flux FluoZin2, ouabain; baseline-ratio fluorescence slope, 10–20 s after thallium. thallium flux rate (normalised fluorescence) at 10 µM. 46% of 3,700 active. shares compounds with Cl transport mod;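 active = thallium flux rate significantly above the same plate's solvent-only control wells, beyond their mean plus 3 SD; inconclusive = the two replicate wells gave conflicting results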
KCC2 retest ouab: confirmation of human KCC2 modulators with ouabain; shares compounds with Cl transport mod; HEK293-KCC2, thallium flux FluoZin2 fluorescence; bidirectional: low = inhibitor, high = activator; raw Tl+ flux slope (below DMSO = inhibition, above = activation) at 10 µM; 48% of 3,700 active; AID 1717;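 active = thallium flux slope beyond 3 SD from same-plate DMSO control mean in most replicates, usually higher, sometimes lower; inconclusive = repeat tests gave conflicting results; inactive = no significant difference from controls in most replicates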;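 note: slope of initial-normalized fluorescence between seconds 10 and 20 after thallium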
HEK counter2: parental HEK flux effect, counter-screen 2; shares compounds with Cl transport mod; HEK293 parental, thallium flux FluoZin-2 fluorescence slope; thallium flux slope at 10 µM; 33% of 3,700 active; AID 1718;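 active = thallium flux slope above the same plate's solvent-control mean plus 3 SD in both duplicate wells; inconclusive = duplicate wells that disagreed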;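 note: run without ouabain in cells lacking the KCC2 cotransporter; slope of fluorescence scaled to its starting value between 10 and 20 s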
Starred values were filed as active, the others as inactive.

How did Cc1ccc(S(=O)(=O)N2CCC(=O)N(C(COCc3cccc(C(F)(F)F)c3)C(C)C)CC2)cc1 (configuration not stated) do in these assays?
KCNQ1 inh: inactive; Cl transport mod: -0.816; KCNQ1 act: inactive; hERG protect: -4.7; AI-2 QS mod: 49.0; SUMO Mot1 rescue: -26.3

How did Cc1cc(Nc2ccc(Cl)cc2)n(-c2ccccc2)n1 do in these assays?
KCNQ1 inh: inactive; Cl transport mod: -0.344; KCNQ1 act: inactive; hERG protect: -7.3; AI-2 QS mod: 2.6; SUMO Mot1 rescue: -10.0

Results for CC(=O)C(Sc1ncnc2sc3c(c12)CCCC3)C(C)=O ?
KCNQ1 inh: inactive; Cl transport mod: 6.42*; KCNQ1 act: inactive; hERG protect: -7.5; AI-2 QS mod: 25.0; SUMO Mot1 rescue: -3.1; KCC2 sec1: 0.0149*; KCC2 bumet counter: 0.0999*; KCC2 secondary2: 0.0294; HEK counter1: 0.0182*; KCC2 retest ouab: inconclusive; HEK counter2: 0.0131*

Results for O=C(C1CCN(S(=O)(=O)c2cccs2)CC1)N1CCc2ccccc2C1 ?
KCNQ1 inh: inactive; Cl transport mod: -4.11*; KCNQ1 act: inactive; hERG protect: -7.4; AI-2 QS mod: 0.7; SUMO Mot1 rescue: -16.5; KCC2 sec1: 0.00569; KCC2 bumet counter: 0.00461; KCC2 secondary2: 0.0236*; HEK counter1: 0.00732; KCC2 retest ouab: 0.0176*; HEK counter2: 0.00991

What do the screens show for `CCn1c(=O)c2c(n3c(=S)[nH]nc13)-c1ccccc1CC21CCCCC1`?
KCNQ1 inh: inactive; Cl transport mod: 65.1*; KCNQ1 act: inactive; hERG protect: -2.2; AI-2 QS mod: 34.8; SUMO Mot1 rescue: -18.7; KCC2 sec1: 0.00721; KCC2 bumet counter: 0.0698*; KCC2 secondary2: inconclusive; HEK counter1: 0.0597*; KCC2 retest ouab: 0.0593*; HEK counter2: 0.0345*

Results for O=C(NNc1ncc(C(F)(F)F)cc1Cl)c1ccc(Cl)c(Cl)c1 ?
KCNQ1 inh: inactive; KCNQ1 act: inactive; hERG protect: -7.7; AI-2 QS mod: 13.1; SUMO Mot1 rescue: 15.4

What do the screens show for `COc1ccc(/C(O)=C/Sc2nnc(Cc3ccccc3)o2)cc1`?
KCNQ1 inh: inactive; Cl transport mod: -4.93*; KCNQ1 act: inactive; hERG protect: -3.6; AI-2 QS mod: 24.9; SUMO Mot1 rescue: -7.6; KCC2 sec1: 0.00627; KCC2 bumet counter: 0.00531; KCC2 secondary2: 0.0246*; HEK counter1: 0.00653; KCC2 retest ouab: 0.0132*; HEK counter2: inconclusive

What do the screens show for `CCOC(=O)C1=C(C)N=c2s/c(=C\c3ccc(OCC(=O)O)cc3)c(=O)n2C1c1ccccc1OC` (configuration not stated)?
KCNQ1 inh: inactive; KCNQ1 act: inactive; hERG protect: -9.0; AI-2 QS mod: 16.1; SUMO Mot1 rescue: 7.5

How did Cc1cc(=O)[nH]c2ccc(S(=O)(=O)Nc3ccccc3)cc12 do in these assays?
KCNQ1 inh: inactive; KCNQ1 act: inactive; hERG protect: -6.5; AI-2 QS mod: -8.0; SUMO Mot1 rescue: -3.0
